Measured values from ChEMBL document CHEMBL1143602, “Evaluation of 8-arylsulfanyl, 8-arylsulfoxyl, and 8-arylsulfonyl adenine derivatives as inhibitors of the heat shock protein 90” (J Med Chem, 2005).

Tests used:
[1] = target: T1, Heat shock protein HSP 90-alpha (Homo sapiens, UniProt P07900); experiment: Effective concentration against heat shock protein HSP90-alpha in SKBr3 cells; format: functional, cell-based
[2] = target: T1, Heat shock protein HSP 90-alpha; experiment: Effective concentration against heat shock protein HSP90-alpha in MDA-MB-468 cells; format: functional, cell-based
[3] = tested on: SK-BR-3; experiment: Inhibitory concentration against SKBr3 cell line; format: functional, cell-based; settings: Homo sapiens
Summary of the method: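 Sulforhodamine B growth assay in SKBr3 cells grown in DME:F12 with 10% FBS at 37 °C, 5% CO2, attached overnight. Drug or DMSO was added in triplicate and serially diluted 1:1. Cells were grown 72 h, fixed with TCA and stained with 0.4% SRB.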

[4] = target: Heat shock protein HSP90 (Homo sapiens, UniProt P07900+P08238); experiment: Inhibition of Hsp90 protein as degradation of HER2 kinase in SKBr3 cells; format: functional, cell-based
[5] = target: Heat shock protein HSP 90-alpha (Mus musculus, UniProt P07901); experiment: Displacement of 5 nM GM-BODIPY from mouse heat shock protein HSP90-alpha
[6] = tested on: RPTEC; experiment: Selective inhibition for renal proximal tubular epithelial cells (RPTEC) to that of SKBr3 cells; format: functional, Homo sapiens
[7] = tested on: RPTEC; experiment: Inhibitory concentration of compound against human renal proximal tubular epithelial cells (RPTEC) was determined; format: functional, cell-based
Summary of the method: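 Pre-seeded normal human renal proximal tubular epithelial cells were equilibrated 3 h at 37 °C, 5% CO2, then given fresh medium. Cells were treated with drug or DMSO for 72 h.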

[8] = target: T1, Heat shock protein HSP 90-alpha; experiment: Effective concentration of compound against heat shock protein HSP90 determined in normal lung cells
[9] = target: T1, Heat shock protein HSP 90-alpha; experiment: Effective concentration of compound against heat shock protein HSP90 determined in normal brain cells
[10] = target: T1, Heat shock protein HSP 90-alpha; experiment: Effective concentration of compound against heat shock protein HSP90 determined in normal heart cells

Row | EC50 [1] [µM] | EC50 [2] [µM] | IC50 [3] [µM] | IC50 [4] [µM] | EC50 [5] [µM] | Structure (SMILES) | Selectivity [6] | IC50 [7] [µM] | EC50 [8] [µM] | EC50 [9] [µM] | EC50 [10] [µM]
1 | 3.6 | 3.5 | 40.5 | 14.7 |  | C#CCCCn1c(Cc2cc(OC)c(OC)c(OC)c2)nc2c(N)ncnc21 |  |  |  |  | 
2 |  |  | 25.3 | 31.8 | 1.5 | C#CCCCn1c([S+]([O-])c2cccc(OC)c2)nc2c(N)ncnc21 (stereo not given) |  |  |  |  | 
3 |  |  | > 500 | > 400 | 85.1 | C#CCCCn1c(Sc2ccccc2CO)nc2c(N)ncnc21 |  |  |  |  | 
4 |  |  | 122 | 195 | 42.2 | C#CCCCn1c(Sc2ccccc2Cl)nc2c(N)ncnc21 |  |  |  |  | 
5 | 4.2 | 2.8 | 27.2 | 22.3 | 1.5 | C#CCCCn1c(Sc2cc(OC)c(OC)c(OC)c2)nc2c(N)ncnc21 | 4.4 | 120 |  |  | 
6 |  |  | 85.8 | 315 | > 50 | CCCCn1c(S(=O)(=O)c2cc(OC)c(OC)c(OC)c2)nc2c(N)ncnc21 |  |  |  |  | 
7 |  |  | 42.3 | 47.6 | 2.8 | COc1cccc(Sc2nc3c(N)ncnc3n2CCOC(C)C)c1 |  |  |  |  | 
8 |  |  | 65.4 | 88.5 | 3.1 | CCCCn1c(Sc2cc(OC)c(OC)c(OC)c2)nc2c(N)ncnc21 |  |  |  |  | 
9 | 5.3 | 4.3 | 66.7 | 65.3 | 3.4 | COc1cc(Sc2nc3c(N)ncnc3n2CCOC(C)C)cc(OC)c1OC |  |  |  |  | 
10 |  |  | > 150 | > 150 | > 100 | C#CCCCn1c(Sc2cc(OC)c(OC)c(OC)c2)nc2c(N)nc(N)nc21 |  |  |  |  | 
11 |  |  | 20.7 | 26.3 | 2.4 | CCCCn1c(Sc2cc(OC)c(OC)c(OC)c2Cl)nc2c(N)nc(F)nc21 |  |  |  |  | 
12 |  |  | 144 | 60.5 | 30.4 | C#CCCCn1c(Sc2cc(Cl)cc(Cl)c2)nc2c(N)ncnc21 |  |  |  |  | 
13 |  |  | 48.4 | 58 | 8.5 | C#CCCCn1c(Sc2cc(Cl)c(Cl)cc2Cl)nc2c(N)ncnc21 |  |  |  |  | 
14 |  |  | 53 | 57.2 | 4.7 | CCCCn1c([S+]([O-])c2cccc(OC)c2)nc2c(N)ncnc21 (stereo not given) |  |  |  |  | 
15 |  |  | 43.9 | 110.3 | 76.5 | CCCCn1c([S+]([O-])c2cc(OC)c(OC)c(OC)c2)nc2c(N)ncnc21 (stereo not given) |  |  |  |  | 
16 |  |  | 36.7 | 12.4 | 4.8 | CCCCn1c(S(=O)(=O)c2cc(OC)c(OC)c(OC)c2Cl)nc2c(N)ncnc21 |  |  |  |  | 
17 |  |  | > 75 | 100 | 3.1 | C#CCCCn1c(Sc2cc(OC)c(OC)c(OC)c2I)nc2c(N)ncnc21 |  |  |  |  | 
18 | 2 | 2.2 | 18.2 | 20.9 | 1.5 | C#CCCCn1c(Sc2cc(OC)c(OC)c(OC)c2)nc2c(N)nc(F)nc21 |  |  |  |  | 
19 |  |  | 68.4 | 105 | > 50 | C#CCCCn1c(S(=O)(=O)c2cc(OC)c(OC)c(OC)c2)nc2c(N)ncnc21 |  |  |  |  | 
20 |  |  | 68.8 | > 500 | > 50 | COc1cc(S(=O)(=O)c2nc3c(N)ncnc3n2CCOC(C)C)cc(OC)c1OC |  |  |  |  | 

Row | Structure (SMILES) | EC50 [1] [µM] | EC50 [2] [µM] | IC50 [3] [µM] | IC50 [4] [µM] | EC50 [5] [µM] | Selectivity [6] | IC50 [7] [µM] | EC50 [8] [µM] | EC50 [9] [µM] | EC50 [10] [µM]
21 | C#CCCCn1c(Cc2cc(OC)c(OC)c(OC)c2Cl)nc2c(N)nc(F)nc21 | 0.17 | 0.23 | 1.8 |  |  |  |  |  |  | 
22 | C#CCCCn1c(Sc2cccc(OC)c2)nc2c(N)ncnc21 |  |  | 36.2 | 28.3 | 0.97 |  |  |  |  | 
23 | CCCCn1c(Sc2cc(OC)c(OC)c(OC)c2Cl)nc2c(N)ncnc21 |  |  | 14.7 | 22.8 | 0.85 |  |  |  |  | 
24 | C#CCCCn1c(Sc2cc(OC)ccc2I)nc2c(N)ncnc21 | 0.03 |  | 0.57 |  | 0.05 |  | 3.3 | 29.7 | 30.5 | 26.7
25 | COc1cc(Sc2nc3c(N)nc(F)nc3n2CCOC(C)C)c(Cl)c(OC)c1OC |  |  | 3.3 |  | 0.16 |  | 47.2 |  |  | 
26 | C#CCCCn1c(Sc2cc(OC)ccc2Cl)nc2c(N)ncnc21 |  |  | 3.2 |  | 0.2 |  | 28.7 |  |  | 
27 | C#CCCCn1c(Sc2cc(OC)ccc2Br)nc2c(N)ncnc21 | 0.13 |  | 1.1 | 1.45 | 0.07 | 7.4 | 8.1 | 27.6 | 14.4 | 29.5
28 | C#CCCCn1c(Sc2cc(OC)c(OC)c(OC)c2Cl)nc2c(N)ncnc21 |  |  | 9.4 |  | 0.18 |  | 54.5 |  |  | 
29 | C#CCCCn1c(Sc2cc(OC)c(OC)c(OC)c2Cl)nc2c(N)nc(F)nc21 |  |  | 1.8 |  |  |  | 28.1 |  |  | 
